Laboratory results from ChEMBL document CHEMBL4038278, “Structural modifications of diarylpyrimidines (DAPYs) as HIV-1 NNRTIs: Synthesis, anti-HIV activities and SAR” (Bioorg Med Chem, 2017).
pEC50: −log10 of the molar value.

Assays:
[1] = Selectivity index, ratio of CC50 for human MT4 cells to EC50 for HIV-1 3B wild type reverse transcriptase infected in human MT4 cells; format: toxicity, cell-based; conditions: read-out: Ratio CC50/EC50
Method in brief: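 SI calculated as CC50 in mock-infected MT-4 cells divided by EC50 against HIV-1 IIIB. Both values come from the same 5-day MTT run, with infected and mock-infected triplicate series tested in parallel.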

[2] = Inhibition of HIV-1 3B wild type reverse transcriptase infected in human MT4 cells assessed as protection against virus-induced cytopathic effect measured at 5 days post infection by MTT assay; format: cell-based; conditions: Human immunodeficiency virus 1, 3B, MT4, 120 h
Method in brief: (§1)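 MT-4 cells spun down (5 min, 220 g), resuspended at 6 x 10^5 cells/mL and infected with 100-300 CCID50 virus. Serial 5-fold compound dilutions added at infection, triplicate wells. After 5 days, viability read by MTT reduction at 540 and 690 nm using the median of three wells. […] Mean of at least three independent experiments.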

[3] = Cytotoxicity against human MT4 cells assessed as reduction in cell viability after 5 days by MTT assay; format: cell-based
Method in brief: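 Mock-infected exponentially growing MT-4 cells (6 x 10^5 cells/mL) given serial 5-fold compound dilutions in triplicate wells in parallel with the infected series. Viability measured by MTT after 5 days, absorbance at 540/690 nm, median of three wells. […] Mean of at least three independent experiments.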

[4] = test system: Human immunodeficiency virus 2; test: Antiviral activity against HIV-2 ROD infected in human MT4 cells assessed as protection against virus induced cytopathic effect measured at 5 days post infection by MTT assay; format: functional, cell-based; conditions: Human immunodeficiency virus 2, ISOLATE ROD, MT4, 120 h; method in brief: as §1

| Structure (SMILES) | selectivity ratio [1] | pEC50 [2] | CC50 at 120 h [3] [µM] | pEC50 [4] |
| --- | --- | --- | --- | --- |
| COc1cccc(COc2ccnc(Nc3ccc(C#N)cc3)n2)c1 | 4720 | 7.60 | 118 | < 3.93 |
| N#Cc1ccc(Nc2nccc(OCc3cccc(C(F)(F)F)c3)n2)cc1 | 193 | 6.21 | 118 | < 3.93 |
| COc1ccccc1COc1ccnc(Nc2ccc(C#N)cc2)n1 | 356 | 7.57 | 8.9 | < 5.05 |
| N#Cc1ccc(Nc2nccc(OCc3ccccc3Cl)n2)cc1 | 4420 | 7.47 | 146 | < 3.84 |
| Cc1cccc(COc2ccnc(Nc3ccc(C#N)cc3)n2)c1 | 3410 | 8.06 | 30 | < 4.52 |
| N#Cc1ccc(Nc2nccc(OCc3cccc(F)c3)n2)cc1 | 7500 | 7.85 | 105 | < 3.98 |
| N#Cc1ccc(Nc2nccc(OCc3cc(F)ccc3Br)n2)cc1 | 4870 | 7.41 | 190 | < 3.72 |
| COc1cc(COc2ccnc(Nc3ccc(C#N)cc3)n2)cc(OC)c1 | 4940 | 8.05 | 44.2 | < 4.36 |
| N#Cc1ccc(Nc2nccc(NCc3ccccn3)n2)cc1 | 1120 | 8.12 | 8.5 | < 5.07 |
| Cc1ccc(COc2ccnc(Nc3ccc(C#N)cc3)n2)cc1 | 495 | 6.80 | 81 | < 4.09 |
| Cc1cc(C#N)cc(C)c1Oc1nc(Nc2ccc(C#N)cc2)nc(N)c1Br [ETRAVIRINE] | – | 8.38 | 1.9 | – |
| N#Cc1ccc(Nc2nccc(OCc3ccc4ccccc4c3)n2)cc1 | 1250 | 6.77 | 212 | < 3.67 |
| Cc1cn([C@H]2C[C@H](N=[N+]=[N-])[C@@H](CO)O2)c(=O)[nH]c1=O [ZIDOVUDINE] | – | 7.96 | – | – |
| N#Cc1ccc(Nc2nccc(OCc3ccccc3)n2)cc1 | 591 | 7.66 | 13 | < 4.89 |
| CN(C)c1ccnc(Nc2ccc(C#N)cc2)n1 | < 1 | < 4.47 | 34 | < 4.47 |
| N#Cc1ccc(COc2ccnc(Nc3ccc(C#N)cc3)n2)cc1 | 149 | 5.85 | 209 | < 3.68 |
| N#Cc1ccc(Nc2nccc(OCc3cccc4ccccc34)n2)cc1 | 513 | 7.82 | 7.7 | < 5.11 |
| CC(C)Nc1cccnc1N1CCN(C(=O)c2cc3cc(NS(C)(=O)=O)ccc3[nH]2)CC1 [DELAVIRDINE] | – | 7.43 | 23 | – |

| Structure (SMILES) | selectivity ratio [1] | pEC50 [2] | CC50 at 120 h [3] [µM] | pEC50 [4] |
| --- | --- | --- | --- | --- |
| N#Cc1ccc(Nc2nccc(OCc3cccc(Cl)c3)n2)cc1 | 3120 | 7.31 | 153 | < 3.82 |
| N#Cc1ccc(Nc2nccc(OCc3cccc(Br)c3)n2)cc1 | 4600 | 7.32 | 221 | < 3.66 |
| N#Cc1ccc(Nc2nccc(OCc3ccccc3C#N)n2)cc1 | 8070 | 7.85 | 113 | < 3.95 |
| COc1ccc(COc2ccnc(Nc3ccc(C#N)cc3)n2)cc1 | 102 | 6.00 | 102 | < 3.99 |
| N#Cc1ccc(Nc2nccc(OCc3ccccc3C(F)(F)F)n2)cc1 | 102 | 5.77 | 173 | < 3.76 |
| O=C1Nc2ccc(Cl)cc2[C@@](C#CC2CC2)(C(F)(F)F)O1 [EFAVIRENZ] | – | 8.14 | – | – |
| N#Cc1ccc(Nc2nccc(OCc3ccccc3F)n2)cc1 | 26000 | 8.24 | 151 | < 3.82 |
| N#Cc1ccc(Nc2nccc(OCc3ccc(Br)cc3F)n2)cc1 | 641 | 6.66 | 141 | < 3.85 |
| Cc1ccccc1COc1ccnc(Nc2ccc(C#N)cc2)n1 | 75 | 6.80 | 12 | < 4.92 |
| N#Cc1ccc(Nc2nccc(OCc3cccc(C#N)c3)n2)cc1 | 23 | 6.74 | 4.1 | < 5.39 |
| N#Cc1ccc(Nc2nccc(OCc3ccc(Cl)cc3)n2)cc1 | 186 | 6.08 | 156 | < 3.81 |
| N#Cc1ccc(Nc2nccc(OCc3ccc(F)cc3)n2)cc1 | 88 | 6.04 | 81 | < 4.09 |
| Cc1ccnc2c1NC(=O)c1cccnc1N2C1CC1 [NEVIRAPINE] | – | 6.68 | > 15 | – |
| Cc1cc(C)nc(Sc2ccnc(Nc3ccc(C#N)cc3)n2)n1 | 8 | 4.57 | 224 | < 3.65 |
| N#Cc1ccc(Nc2nccc(OCc3ccc(Br)cc3)n2)cc1 | 3.4 | 5.33 | 16 | < 4.80 |
| N#Cc1ccc(Nc2nccc(OCc3ccccc3Br)n2)cc1 | 3610 | 7.44 | 130 | < 3.89 |
| N#Cc1ccc(Nc2nccc(OCc3cccnc3)n2)cc1 | 8 | 6.11 | 6.4 | < 5.19 |
